miR-122 sensor – miR-122 Renilla sensor signal increase in Huh7, primary screen, miR-122 inhibitor project, cell-based, single point, plate reader. Huh7 miR-122 Renilla luciferase sensor, 48 h; neutral wells = 0, positive control = 100. activation (reporter increase), % at 12.5 µM. hit rate 0.3% among 340,000;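 active = mean replicate activation score at least 90 and every replicate individually at or above 90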;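 also: higher luciferase means less miR-122 activity so hits act as miR-122 inhibitors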
CFTR F508del cor – F508del CFTR correction, initial screen, CFBE line, single point; activity (quench increase), % at 7.58 µM; CFBE cells, YFP halide quenching; stimulated with forskolin plus potentiator P3; % fluorescence drop versus neutral controls; hit rate 0.36% among 350,000; AID 720511, 2013;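 active = mean added fluorescence quench of at least 8% versus neutral control, with both replicates also reaching 8%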;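 also: cells transiently co-express mutant CFTR-F508del with the halide-sensitive YFP; corrector assay measuring rescue of mutant channel to the surface after 24 h compound exposure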
INS-1E GSIS act – GLuc luminescence reporter in INS-1E cells, primary screen for activators of glucose-dependent secretion of insulin. INS-1E GLuc reporter insulin secretion, 2-3 h. hit rate 0.61% among 370,000. activation, % at 16.6 µM;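 active = lowest replicate activation of at least 40%, so every replicate reaches that level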;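 also: 0% = median of neutral control wells and 100% = median of IBMX positive control wells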
HIV Env fusion – inhibitors of HIV-1 Env-driven cell-cell fusion, primary screen, HeLa-JRFL effector, CEM21 target cells, luciferase. inhibition, % at 12.3 µM. hit rate 1.1% among 360,000;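 active = mean replicate inhibition score of at least 50 and every replicate individually at or above 50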;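 also: 0% = plate neutral controls and 100% = maraviroc near 300 nM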
Ecoli rRNA inh – reduced GFP signal of wild-type E. coli, primary screen, bacterial rRNA inhibitor project, GFP/RFP fluorescence, OD600, single point. E. coli WT GFP vs humanized-ribosome RFP mutants, 24 h; active compounds read low; DMSO median 0, no signal -100. GFP signal change (wild-type ribosome), % (no concentration beside the values). hit rate 1.6% among 350,000. AID 720706, 2013;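 active = significant combined selectivity score with lowered wild-type GFP, culture density cut under 30%, mutant RFP and density less affected; inactive = any of these conditions unmet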
Cneo AK release – Cryptococcus neoformans cell lysis inducers, primary screen, AK release luminescence, single concentration; C. neoformans lysis, adenylate kinase release luminescence, 4 h; normalised: neutral wells 0, clomiphene wells 100; lysis activity, % at 15 µM; hit rate 0.2% among 360,000; AID 651654, 2012;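 active = mean lysis activity across replicates of at least 80%, whatever share of replicates individually reach that level; inactive = mean lysis activity below 80%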
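Material: C. neoformans cells | Amount: Yeast cell density of 5 × 10^6 cells/mL | Medium: Fresh YPD growth medium | Dosing: Single dose | Times: Static 4 h at 37 °C with compound, 1 h detection | Detection: AK luminescence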
Numbers without * were called inactive; x = no result given; [ ] = dose if it differs, or a comment. Hits are enriched below; roughly 3.1% of the tested compounds scored in any of these assays.

SMILES | miR-122 sensor | CFTR F508del cor | INS-1E GSIS act | HIV Env fusion | Ecoli rRNA inh | Cneo AK release
Cc1ccc(C(=O)NCc2ccccn2)cc1S(=O)(=O)N1CCCCC1 | -2 | -1 | -1 | 90* | 3 | -2
CCCC(=O)Nc1ccc2c(c1)OC[C@@H](C)N(C(=O)CN1CCOCC1)C[C@@H](C)[C@H](OC)CN(C)C2=O | x | 1 | 3 | x | 0 | -3
CCCCCCN1C[C@@H](n2cc(C3CC3)nn2)[C@H](O)C[C@@H]1c1ccc(C)cc1 | -4 | 3 | -19 | -52 | -33 | -1
COc1ccc(Cn2nnnc2C(c2cc3cc(C)ccc3[nH]c2=O)N2CCOCC2)cc1 (centres undefined) | -5 | x | x | 67* | x | 1
CC(C)Nc1nc(Nc2ccc(Cl)cc2F)c2sccc2n1 | -5 | 8.6* | -14 | 10 | -60 | -2
Nc1nn(-c2ccccc2)c(N)c1N=Nc1ccccc1F | x | 4 | 4 | -57 | -37* | x
O=C(C[C@@H]1C=C[C@@H](NC(=O)C2CCOCC2)[C@H](CO)O1)Nc1ccccc1 | x | -3 | 17 | x | 2 | x
Nc1nc(Nc2ccccc2)nc(N2CCOCC2)c1[N+](=O)[O-] | -3 | x | 22 | x | x | 0
O=C(Cc1ccccc1)N1CCCC(c2nc(-c3ccc(S(=O)(=O)N4CCCC4)cc3)no2)C1 (centres undefined) | -2 | -2 | -11 | x | -26* | -2
COc1ccc(-n2cc(CNCCc3nc(C)cc(C)n3)c(-c3ccccc3Cl)n2)cc1 | -6 | 3 | -12 | 4 | -14 | 94*
Cc1noc(C)c1S(=O)(=O)Nc1ccc2c(c1)CC(=O)N([C@H](C)CO)C[C@@H](C)[C@H](CN(C)Cc1ccc(C(F)(F)F)cc1)O2 | -2[16.7 µM] | 1 | 5 | 8[16.7 µM] | -2 | -2
CCOc1ccccc1C(=O)NCC(=O)NNC(=O)CN(C)S(=O)(=O)c1ccc(Cl)cc1 | -5 | -2 | 24 | 69* | 13 | -1
C[C@@H]1CN([C@@H](C)CO)C(=O)c2cc(NC(=O)NC3CCCCC3)ccc2O[C@@H]1CN(C)Cc1ccc(-c2ccccc2)cc1 | 2[16.7 µM] | 0 | -16 | 29[16.7 µM] | -4 | 3
COc1ccc2c3c(n(C)c2c1)[C@@H](CO)N(C(=O)Nc1ccc(F)cc1)CC31CCN(C(=O)CN2CCOCC2)CC1 | x | 0 | -28 | -37[16.7 µM] | 0 | x
Cn1nc(C(C)(C)C)cc1NC(=O)Nc1cc(Cl)cc(Cl)c1 | 1 | 4 | -54 | 22 | -20* | 1
C[C@@H]1CCCCO[C@@H](CN(C)S(=O)(=O)c2ccc(F)cc2)[C@H](C)CN([C@@H](C)CO)C(=O)c2cc(NC(=O)CCCN(C)C)ccc2O1 | 1[16.7 µM] | 0 | -9 | 9[16.7 µM] | -2 | -11
Cc1cc2c(nc1C)CCCN2Cc1ccc(Br)cc1 | x | 3 | x | 25 | 5 | x
CCn1c(SCC(=O)NCCc2ccccc2)nc2c([nH]c3ccccc32)c1=O | -4 | -1 | 2 | 67* | 7 | 1
N#C[C@H]1[C@H](c2ccc(C3=CCCC3)cc2)[C@H](CO)N1C(=O)C1CC1 | x | -1 | -11 | 7[16.7 µM] | 1 | -10
CN(C)c1cc[n+](Cc2c(Cl)cccc2Cl)cc1 | -3 | x | x | 58* | x | 1
COC(=O)N/N=C/c1cn(Cc2c(Cl)cccc2Cl)c2ccccc12 | 9 | -3 | -1 | x | -19 | x
O=S(=O)(c1ccc(OCc2ccc(Br)cc2)cc1)N1CCOCC1 | -6 | 19* | 2 | x | 4 | 0
Cc1noc(C)c1S(=O)(=O)Nc1ccc2c(c1)C(=O)N([C@H](C)CO)C[C@H](C)[C@H](CN(C)CC1CCCCC1)O2 | 6[16.7 µM] | -2 | 15 | -2[16.7 µM] | 1 | 0
COc1cccc(S(=O)(=O)N[C@H]2CC[C@H](CCNC(=O)Cc3ccncc3)O[C@@H]2CO)c1 | x | 1 | 5 | 1[16.7 µM] | 0 | 0
C/C=C/c1ccc2c(c1)O[C@@H](CN(C)C(=O)c1cnccn1)[C@H](C)CN([C@@H](C)CO)S2(=O)=O | 1[16.7 µM] | 1 | 15 | -10[16.7 µM] | -2 | -2
SMILES | miR-122 sensor | CFTR F508del cor | INS-1E GSIS act | HIV Env fusion | Ecoli rRNA inh | Cneo AK release
COC(=O)c1nn(-c2ccc3c(c2)CCN3C(C)=O)cc1O | 2 | x | 2 | 73* | x | 3
COC(=O)c1ccc(/C=N/OCC(=O)NC2CCCCCCC2)cc1 | 163* | x | x | x | x | -1
CCC(CO)Oc1cc(NCc2cccc(Cl)c2)c2ncn(C(C)C)c2c1 (centres undefined) | 5 | x | x | x | -22* | 1
O=C(N/N=C/c1cc(Br)c(O)c(Br)c1O)c1cccnc1 | -4 | -1 | -8 | 21 | -20* | 0
CN1C(=O)c2cc(NC(=O)c3ccc(F)cc3)ccc2OC[C@H]2O[C@H](CC(=O)N3CCOCC3)CC[C@H]21 | 4[16.7 µM] | -2 | -1 | -14[16.7 µM] | 4 | 13
CCCCOCCCNC(=O)C[C@H]1C[C@@]2(C(=O)OC)C(=C[C@H](COCc3ccccc3)O[C@@H]2C)N(Cc2ccc3c(c2)OCO3)C1=O | x | 5 | x | -12 | 2 | x
Cc1cc(C)n2cc(CSc3ccc(Cl)cc3)nc2n1 | -7 | 0 | -8 | 19 | -25* | 0
COc1ccc(NS(=O)(=O)c2cc(Cl)ccc2Cl)cc1S(=O)(=O)N1CCCCC1 | x | x | -29 | -20 | -29 | x
O=C(O)c1ccc(NS(=O)(=O)c2cccc(C(=O)Nc3ccc(Br)cc3)c2)cc1 | -6 | 1 | 0 | 2 | -27* | -1
COc1ccc(-c2ccc3c(c2)[C@@H]2[C@@H](CCN2C(=O)NC2CCCC2)[C@H](CO)N3C)cc1 | x | 4 | -28 | 59*[16.7 µM] | -13 | x
Cc1ccc(N2C(=O)c3ccccc3C2(O)c2ccccc2)cc1 (centres undefined) | -2 | -2 | x | 1 | 2 | 1
COc1ccc(Cc2c(-c3ccc(OC)c(OC)c3)nc3ccc(C)cn23)c(C)c1 | -3 | 2 | -7 | 9 | -32* | 4
Cc1ccc(P(=O)(c2ccc(C)cc2)[C@@H](NC(c2ccccc2)c2ccccc2)c2ccccc2)cc1 | x | -4 | 68 | -27 | 20 | x
CC(=O)N1[C@@H]2c3cccc(=O)n3C[C@@H]2[C@@H](CO)[C@@H]1C(=O)N1CCc2ccccc2C1 | x | 0 | 9 | x | 3 | x
O=C(NCCCN1CCC(Cc2ccccc2)CC1)C1CC(=O)N(C2CCCCCC2)C1 (centres undefined) | -5 | x | x | 55* | x | 9

Compound activity from PubChem BioAssay.
